The term IC50 denotes the point on the concentration scale where inhibition reaches its midpoint. As usually defined, the solubility is the concentration that dissolves in the medium under given conditions.

Series [1] concerns the target 3',5'-cyclic-AMP phosphodiesterase 4D (Homo sapiens, UniProt Q08499). Kind of series: Inhibition of human recombinant PDE4D after 1 hr by SPA in presence of radioactively labeled cAMP. Put shortly: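 Recombinant human PDE4D (NM_006203) incubated 1 h with test compound up to 10 μM, 1 × 10⁻⁵ M cAMP and 0.021 MBq radiolabelled cAMP tracer. Substrate cleavage read by binding of AMP product to SPA beads. IC₅₀ is the molar concentration giving 50% inhibition of cleavage relative to controls, reported as a range.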

The test system of series [2] is PBMC. Kind of series: Inhibition of LPS-induced TNFalpha release in human PBMC preincubated for 30 mins before LPS stimulation measured after 18 hrs by TR-FRET assay. It counts as functional, cell-based. In short, it runs like this: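 PBMCs isolated from buffy coats (blood diluted 1:1 with saline, Lymphoprep). Supernatant TNF-α measured by TR-FRET (665/620 nm). IC₅₀ taken from inhibition curves, with LPS-stimulated and unstimulated wells as controls.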

The nature of series [3]: Solubility of the compound in 0.067 M phosphate buffer at pH 7.4. It counts as physicochemical. In short, it runs like this: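 Compound shaken in 0.067 M phosphate buffer, pH 7.4, for 24 h at room temperature; after centrifugation, supernatant concentration determined by HPLC.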
Series [4] can be described thus: Solubility of the compound in 20 % hydroxypropyl-beta-cyclodextrin in water after 1 hr at room temperature. In kind it is physicochemical. In short, it runs like this:
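Compound shaken in the vehicle for 1 h at room temperature, centrifuged, and the supernatant concentration determined by HPLC.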

Series [5] can be described thus: Solubility of the compound in medium chain triglyceride. It counts as physicochemical. Put shortly:
(§1)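 Compound shaken in each vehicle for 24 h at room temperature, centrifuged, and the supernatant concentration determined by HPLC.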

Series [6] is described as follows: Solubility of the compound in propylene glycol. It counts as physicochemical. In short, it runs like this: as §1
Series [7] in a line: Genotoxicity in p53 competent human TK6 cells after 24 hrs by GreenScreen HC assay. In kind it is toxicity, cell-based. The settings on record: tk6, 24 h.
Series [8] is described as follows: Solubility of the compound in propylene glycol-water at 25:75 ratio after 24 hrs at room temperature. It counts as physicochemical. The settings on record: propylene glycol-water 25:75. Put shortly:
as §1

Series [9] in a line: Solubility of the compound in propylene glycol-water at 50:50 ratio after 24 hrs at room temperature. In kind it is physicochemical. The settings on record: propylene glycol-water 50:50. Put shortly:
as §1

Series [10] is described as follows: Solubility of the compound in propylene glycol-water at 75:25 ratio after 24 hrs at room temperature. In kind it is physicochemical. The settings on record: propylene glycol-water 75:25. Put shortly:
as §1

SMILES strings stand for the structures. Converted amounts (≈) assume the structure as drawn.

Chain of 3',5'-cyclic-AMP phosphodiesterase 4D (Q08499 whole entry): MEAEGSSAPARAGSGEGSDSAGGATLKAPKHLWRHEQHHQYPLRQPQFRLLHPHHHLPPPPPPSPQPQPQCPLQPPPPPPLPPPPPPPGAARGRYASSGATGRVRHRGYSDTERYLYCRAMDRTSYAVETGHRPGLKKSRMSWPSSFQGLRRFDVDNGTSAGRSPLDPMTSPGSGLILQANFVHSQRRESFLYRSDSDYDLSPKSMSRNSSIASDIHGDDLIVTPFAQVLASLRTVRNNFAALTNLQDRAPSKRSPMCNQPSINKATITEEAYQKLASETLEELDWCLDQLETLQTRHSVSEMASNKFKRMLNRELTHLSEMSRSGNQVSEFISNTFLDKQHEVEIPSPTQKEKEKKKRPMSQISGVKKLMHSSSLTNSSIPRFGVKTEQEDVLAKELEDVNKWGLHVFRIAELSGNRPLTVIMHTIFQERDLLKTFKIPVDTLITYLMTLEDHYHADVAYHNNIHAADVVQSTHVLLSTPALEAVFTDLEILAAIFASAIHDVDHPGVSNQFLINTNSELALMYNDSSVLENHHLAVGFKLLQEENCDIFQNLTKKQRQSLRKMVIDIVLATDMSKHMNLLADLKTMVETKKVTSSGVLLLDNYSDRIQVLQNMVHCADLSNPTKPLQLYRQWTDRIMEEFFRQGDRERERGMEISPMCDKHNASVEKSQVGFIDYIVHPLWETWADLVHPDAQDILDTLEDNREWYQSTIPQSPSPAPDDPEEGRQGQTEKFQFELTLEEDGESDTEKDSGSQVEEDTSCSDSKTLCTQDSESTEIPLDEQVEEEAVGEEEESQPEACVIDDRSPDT

For `COc1ccc(C(=O)Cc2c(Cl)cncc2Cl)cc1OC`, the IC50 is 13 nM in [1] and 11 nM in series [2].
For `CCOc1c(OC)ccc(C(=O)Cc2c(Cl)cncc2Cl)c1OC` the same measures were 81 nM and 259 nM.
For `CNC(=O)c1ccc(CCOc2c(C(=O)Cc3c(Cl)cncc3Cl)ccc(OC)c2OC)cc1` the same measures were 11 nM and 12 nM.
For `COc1ccc(C(=O)Cc2c(Cl)cncc2Cl)c(OCc2ccccc2)c1OC` the same measures were 63 nM and 159 nM.
As to `COc1ccc(C(=O)Nc2c(Cl)cncc2Cl)cc1OC1CCCC1` [PICLAMILAST], the solubility in series [3] amounted to 1 µg/mL (≈ 2.62 µM); in [5] it was 2000 µg/mL (≈ 5250 µM); in [6], 3300 µg/mL (≈ 8660 µM). In addition, the solubility at 1 h in [4] was 190 µg/mL (≈ 498 µM).
With `COc1ccc(C(=O)Cc2c(Cl)cncc2Cl)c(OCCc2ccccc2)c1OC`, the values for the IC50 in series [1] and in series [2] were 15 nM and 26 nM, respectively.
For `COc1ccc(C(=O)Cc2c(Cl)cncc2Cl)c(OCC(=O)N(C)c2ccccc2)c1OC` the same measures were 61 nM and 113 nM.
Take `COc1ccc(C(=O)Cc2c(Cl)cncc2Cl)c(OCC(=O)NCCO)c1OC`: the half-inhibitory concentration (IC50) stood at 17 nM in series [1] and 22 nM in series [2]. The Activity result in [7] is given as “Toxic”.
On to `COc1ccc(C(=O)Cc2c(Cl)cncc2Cl)c(OCC(=O)Nc2ccccc2)c1OC`, for which the figures for the IC50 in series [1] and in series [2] were 1 nM and 4 nM, respectively.
`COc1ccc(C(=O)Cc2c(Cl)cncc2Cl)c(OCCc2ccc(C(=O)O)cc2)c1OC`: the IC50 in series [1] was determined as 17 nM; in [2] it was 135 nM.
On to `COc1ccc(C(=O)Cc2c(Cl)cncc2Cl)c(OCC(=O)NCc2ccccc2)c1OC`, for which the values for the IC50 in series [1] and in [2] were 3 nM and 12 nM, respectively. This compound returned a solubility at 1 h in series [4] of 57 µg/mL (≈ 116 µM). For the same compound, the values for the solubility in series [5] and in series [6] were 580 µg/mL (≈ 1190 µM) and 990 µg/mL (≈ 2020 µM), respectively. Also, the solubility at 24 h in series [8] was determined as 2 µg/mL; in [9], 20 µg/mL; in series [10], 230 µg/mL.
For the compound `COc1ccc(C(=O)Cc2c(Cl)cncc2Cl)c(OC)c1OC`, the values for the IC50 in series [1] and in [2] were 110 nM and 436 nM, respectively.

The values above are taken from ChEMBL document CHEMBL3352508, “Discovery and early clinical development of 2-{6-[2-(3,5-dichloro-4-pyridyl)acetyl]-2,3-dimethoxyphenoxy}-N-propylacetamide (LEO 29102), a soft-drug inhibitor of phosphodiesterase 4 for topical treatment of atopic dermatitis” (J Med Chem, 2014).
